Measured values: ChEMBL document CHEMBL4699542, “Design and synthesis of novel methoxypyridine-derived gamma-secretase modulators” (Bioorg Med Chem, 2020)
pIC50: −log10 of the molar value. Values after ≈ are worked out from the molar mass of the structure shown.

Key:
[1] = Metabolic stability in mouse liver microsomes assessed as parent compound remaining at 1 uM incubated for 30 mins; type: ADME, Microsome; settings: 0.5 h
Procedure, shortened: (§1)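 Test compound at 1 μM incubated 30 min with human, rat or mouse liver microsomes (1 mg/mL); parent remaining expressed as %.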

Cytochrome P450 2C9 = Cytochrome P450 2C9 (Homo sapiens, UniProt P11712); assay: Inhibition of recombinant CYP2C9 (unknown origin) by fluorescence-based assay; type: ADME
Procedure, shortened: (§2)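 Recombinant CYP isoforms (five tested) screened for inhibition in fluorescence-based assays; IC50 in μM.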

Cytochrome P450 3A4 = Cytochrome P450 3A4 (Homo sapiens, UniProt P08684); assay: Inhibition of recombinant CYP3A4 (unknown origin) by fluorescence-based assay; type: ADME
Gamma-secretase = assay: Modulation of gamma secretase in human SH-SY5Y cells overexpressing wild type APP751 assessed as inhibition of amyloid beta (35 to 42 residues) formation incubated for overnight by ELISA; type: cell-based
Procedure, shortened: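 SHSY5Y-APP751 cells plated at 75K/well and incubated overnight at 37 °C, then treated 24 h over 10 concentrations ([…]–10 μM, 1:3.16 steps, in duplicate). Medium Aβ42 measured by sandwich ELISA (Aβ35–42 capture, AP-conjugated Aβ1–12 detection, CDP-Star luminescence) against an Aβ42 standard curve.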

[2] = Metabolic stability in rat liver microsomes assessed as parent compound remaining at 1 uM incubated for 30 mins; type: ADME, Microsome; settings: 0.5 h; procedure, shortened: as §1
Cytochrome P450 2C19 = Cytochrome P450 2C19 (Homo sapiens, UniProt P33261); assay: Inhibition of recombinant CYP2C19 (unknown origin) by fluorescence-based assay; type: ADME; procedure, shortened: as §2
[3] = Metabolic stability in human liver microsomes assessed as parent compound remaining at 1 uM incubated for 30 mins; type: ADME, Microsome; settings: for Stabilty: microsomes, 0.5 h, 1 µM; procedure, shortened: as §1
[4] = Kinetic aqueous solubility of the compound in pH 7.4 PBS buffer by UV/Visible absorbance analysis; type: physicochemical; settings: read-out: Kinetic_solubility
Procedure, shortened: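 Kinetic solubility determined in PBS at pH 7.4 by UV/Vis absorbance, reported in μM.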

Cytochrome P450 2D6 = Cytochrome P450 2D6 (Homo sapiens, UniProt P10635); assay: Inhibition of recombinant CYP2D6 (unknown origin) by fluorescence-based assay; type: ADME; procedure, shortened: as §2
Cytochrome P450 1A2 = target: T1, Cytochrome P450 1A2 (Homo sapiens, UniProt P05177); assay: Inhibition of recombinant CYP1A2 (unknown origin) by fluorescence-based assay; type: ADME; procedure, shortened: as §2
T1 sequence (P05177 whole entry): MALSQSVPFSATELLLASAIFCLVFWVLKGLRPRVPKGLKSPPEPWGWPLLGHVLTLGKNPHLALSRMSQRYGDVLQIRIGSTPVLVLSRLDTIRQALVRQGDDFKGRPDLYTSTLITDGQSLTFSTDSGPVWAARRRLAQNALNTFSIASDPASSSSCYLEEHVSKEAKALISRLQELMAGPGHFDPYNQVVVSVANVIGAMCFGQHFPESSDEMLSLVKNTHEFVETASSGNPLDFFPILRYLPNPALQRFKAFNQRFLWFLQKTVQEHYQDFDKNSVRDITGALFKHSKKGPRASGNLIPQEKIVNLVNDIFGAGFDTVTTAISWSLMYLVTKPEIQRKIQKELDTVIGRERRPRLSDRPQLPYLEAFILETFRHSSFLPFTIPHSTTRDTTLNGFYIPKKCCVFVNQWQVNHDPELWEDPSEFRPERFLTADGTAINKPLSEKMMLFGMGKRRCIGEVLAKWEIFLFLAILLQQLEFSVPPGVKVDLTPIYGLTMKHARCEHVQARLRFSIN

Chain of Cytochrome P450 2D6 (P10635 whole entry): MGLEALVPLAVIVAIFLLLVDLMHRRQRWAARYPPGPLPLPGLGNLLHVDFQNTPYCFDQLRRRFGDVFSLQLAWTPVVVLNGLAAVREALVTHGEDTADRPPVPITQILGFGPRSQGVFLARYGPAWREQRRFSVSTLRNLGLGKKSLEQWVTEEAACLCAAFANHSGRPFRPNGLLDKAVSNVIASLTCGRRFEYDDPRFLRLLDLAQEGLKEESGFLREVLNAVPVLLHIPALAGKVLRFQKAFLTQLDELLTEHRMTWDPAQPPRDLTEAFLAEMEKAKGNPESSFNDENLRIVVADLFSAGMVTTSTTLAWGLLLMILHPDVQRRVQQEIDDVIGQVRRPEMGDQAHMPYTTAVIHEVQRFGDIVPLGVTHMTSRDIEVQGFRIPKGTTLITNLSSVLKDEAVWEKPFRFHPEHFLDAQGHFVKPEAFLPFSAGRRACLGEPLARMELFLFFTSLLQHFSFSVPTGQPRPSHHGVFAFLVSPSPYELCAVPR
Chain of Cytochrome P450 2C9 (P11712 whole entry, canonical isoform): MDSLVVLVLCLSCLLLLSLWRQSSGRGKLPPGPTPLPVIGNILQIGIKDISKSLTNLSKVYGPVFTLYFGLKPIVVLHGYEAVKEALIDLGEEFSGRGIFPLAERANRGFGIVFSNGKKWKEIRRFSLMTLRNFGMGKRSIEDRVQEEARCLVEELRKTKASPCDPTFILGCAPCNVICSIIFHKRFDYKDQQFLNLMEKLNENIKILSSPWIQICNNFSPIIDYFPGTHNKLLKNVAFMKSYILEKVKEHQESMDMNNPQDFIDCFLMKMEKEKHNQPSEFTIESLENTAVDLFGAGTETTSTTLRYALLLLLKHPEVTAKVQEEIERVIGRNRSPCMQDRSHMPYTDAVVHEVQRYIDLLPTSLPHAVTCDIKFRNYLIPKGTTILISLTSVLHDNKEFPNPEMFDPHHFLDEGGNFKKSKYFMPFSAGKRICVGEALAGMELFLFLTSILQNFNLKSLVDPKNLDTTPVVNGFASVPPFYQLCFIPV
Chain of Cytochrome P450 2C19 (P33261 whole entry): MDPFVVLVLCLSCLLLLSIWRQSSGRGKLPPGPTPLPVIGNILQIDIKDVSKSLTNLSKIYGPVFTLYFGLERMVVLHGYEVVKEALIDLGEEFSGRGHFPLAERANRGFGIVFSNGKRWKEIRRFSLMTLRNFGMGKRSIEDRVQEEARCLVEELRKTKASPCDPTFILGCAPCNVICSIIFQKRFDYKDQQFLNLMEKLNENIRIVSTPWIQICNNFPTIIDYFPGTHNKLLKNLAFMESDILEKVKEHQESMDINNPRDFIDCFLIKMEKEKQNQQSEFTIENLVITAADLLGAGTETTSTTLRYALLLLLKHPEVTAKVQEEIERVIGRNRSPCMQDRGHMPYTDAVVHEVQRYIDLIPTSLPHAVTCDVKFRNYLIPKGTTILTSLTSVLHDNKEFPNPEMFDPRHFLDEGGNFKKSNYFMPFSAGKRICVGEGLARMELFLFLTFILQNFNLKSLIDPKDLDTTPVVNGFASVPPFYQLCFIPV
Chain of Cytochrome P450 3A4 (P08684 whole entry, the tested form may be a part): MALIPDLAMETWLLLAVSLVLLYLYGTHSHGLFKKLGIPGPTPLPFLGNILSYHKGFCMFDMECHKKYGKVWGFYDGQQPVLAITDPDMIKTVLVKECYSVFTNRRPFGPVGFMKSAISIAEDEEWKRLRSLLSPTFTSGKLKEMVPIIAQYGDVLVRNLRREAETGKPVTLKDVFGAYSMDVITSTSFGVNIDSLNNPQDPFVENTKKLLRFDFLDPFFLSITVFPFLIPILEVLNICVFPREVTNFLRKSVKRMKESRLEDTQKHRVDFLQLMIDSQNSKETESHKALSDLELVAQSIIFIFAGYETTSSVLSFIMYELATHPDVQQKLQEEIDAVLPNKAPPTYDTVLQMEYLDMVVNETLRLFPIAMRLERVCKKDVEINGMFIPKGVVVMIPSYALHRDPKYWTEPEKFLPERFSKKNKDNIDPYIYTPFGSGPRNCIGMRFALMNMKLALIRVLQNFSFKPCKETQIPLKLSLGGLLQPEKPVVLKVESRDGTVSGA

| Structure (SMILES) | Stabilty [1] | pIC50 (Gamma-secretase) | Stabilty [2] | Stabilty [3] | solubility kinetic [4] | also measured |
| --- | --- | --- | --- | --- | --- | --- |
| CCn1nc2c(c1Nc1nc(-c3ccc(-n4cnc(C)c4)c(OC)n3)cs1)C(C)CC2(C)C (racemic) | 21% | 7.14 | 38% | 12% | 9.2 µM (≈ 4.27 µg/mL) | pIC50 (Cytochrome P450 2C9): 4.46; pIC50 (Cytochrome P450 3A4): 5.82; pIC50 (Cytochrome P450 2C19): 4.48; pIC50 (Cytochrome P450 2D6): < 4.00; pIC50 (Cytochrome P450 1A2): < 4.00 |
| COc1nc(-c2csc(Nc3c4c(nn3C)CCCC4)n2)ccc1-n1cnc(C)c1 | 34% | 6.98 | 60% | 36% | 15 µM (≈ 6.32 µg/mL) |  |
| Cc1cn(-c2ccc(-c3csc(Nc4c5c(nn4C)CCCC5)n3)cn2)cn1 |  | < 6.00 |  |  |  |  |
| CCn1nc(C(C)(C)C)cc1Nc1nc(-c2ccc(-n3cnc(C)c3)c(OC)n2)cs1 | 67% | 6.94 | 89% | 38% | 15 µM (≈ 6.56 µg/mL) |  |
| COc1nc(-c2csc(Nc3cc(C(C)(C)C)nn3C)n2)ccc1-n1cnc(C)c1 |  | 6.87 |  |  |  |  |
| COc1cc(-c2csc(Nc3c4c(nn3C)CCCC4)n2)ccc1-n1cnc(C)c1 |  | 6.83 |  |  |  |  |
| CCCn1nc2c(c1Nc1nc(-c3ccc(-n4cnc(C)c4)c(OC)n3)cs1)CCCC2 |  | 7.32 |  |  | < 1.6 µM |  |
| CCCn1nc(C(C)(C)C)cc1Nc1nc(-c2ccc(-n3cnc(C)c3)c(OC)n2)cs1 |  | 7.00 |  |  | 2.1 µM (≈ 0.948 µg/mL) |  |
| COc1nc(-c2csc(Nc3cc(C(F)(F)F)nn3CC(F)(F)F)n2)ccc1-n1cnc(C)c1 |  | 6.70 |  |  | 2 µM (≈ 1.01 µg/mL) |  |
| COc1nc(-c2csc(Nc3cc(C(C)(C)C)nn3C(C)(C)C)n2)ccc1-n1cnc(C)c1 |  | 7.40 |  |  | < 1.6 µM |  |
| Cc1cn(-c2ccc(-c3csc(Nc4c5c(nn4C)CCCC5)n3)cc2)cn1 | 84% | 6.34 | 56% |  |  | remaining at 0.5 h, 1 µM ([3]; liver microsomes): 55% |
| CCn1nc(C(C)C)cc1Nc1nc(-c2ccc(-n3cnc(C)c3)c(OC)n2)cs1 |  | 6.74 |  |  |  |  |
| CCn1nc(C(C)(C)C)cc1Nc1nc(-c2ccc(-n3cnc(C)c3)cc2)cs1 |  | 6.47 |  |  |  |  |
| COc1nc(-c2csc(Nc3cc(C(C)(C)C)nn3C(C)C)n2)ccc1-n1cnc(C)c1 | 40% | 7.19 | 75% | 21% | 23 µM (≈ 10.4 µg/mL) | pIC50 (Cytochrome P450 2C9): 4.85; pIC50 (Cytochrome P450 3A4): 5.64; pIC50 (Cytochrome P450 2C19): 4.85; pIC50 (Cytochrome P450 2D6): < 4.00; pIC50 (Cytochrome P450 1A2): < 4.00 |
| COc1nc(-c2csc(Nc3c4c(nn3C3CCCC3)CCCC4)n2)ccc1-n1cnc(C)c1 |  | 7.08 |  |  | 1.8 µM (≈ 0.856 µg/mL) |  |
| CCn1nc2c(c1Nc1nc(-c3ccc(-n4cnc(C)c4)c(OC)c3)cs1)CCCC2 |  | 6.77 |  |  | 4.6 µM (≈ 2 µg/mL) |  |
| CCn1nc(C(C)(C)C)cc1Nc1nc(-c2ccc(-n3cnc(C)c3)c(OC)c2)cs1 |  | 7.02 |  |  |  |  |
| COc1nc(-c2csc(Nc3c4c(nn3CCN3CCOCC3)CCCC4)n2)ccc1-n1cnc(C)c1 | 11% | 6.75 | 22% | 0% | 70 µM (≈ 36.4 µg/mL) |  |
| COc1nc(-c2csc(Nc3c4c(nn3CCN3CCCCC3)CCCC4)n2)ccc1-n1cnc(C)c1 |  | 6.68 |  |  | 46 µM (≈ 23.9 µg/mL) |  |
| COc1nc(-c2csc(Nc3c4c(nn3C3CCC3)CCC4)n2)ccc1-n1cnc(C)c1 | 26% | 7.68 | 37% | 3% | 2.7 µM (≈ 1.21 µg/mL) |  |
| COc1nc(-c2csc(Nc3c4c(nn3C3CCOCC3)CCCC4)n2)ccc1-n1cnc(C)c1 |  | 6.99 |  |  | 4.7 µM (≈ 2.31 µg/mL) |  |
| COc1nc(-c2csc(Nc3c4c(nn3C(C)C)CCCC4)n2)ccc1-n1cnc(C)c1 | 45% | 7.34 | 64% | 10% | 3.3 µM (≈ 1.48 µg/mL) |  |
| COc1nc(-c2csc(Nc3c4c(nn3CC(F)(F)F)CCCC4)n2)ccc1-n1cnc(C)c1 | 39% | 7.24 | 41% | 13% | 7.4 µM (≈ 3.62 µg/mL) |  |
